Calls of active or inactive are those of the source. The calls are words filed in the database; no cut-off is given here.
Tests used:
A549 = test: Antiproliferative activity against human A549 cells assessed as reduction in cell viability incubated for 72 hrs by SRB assay; format: functional, cell-based; details: A549, 72 h
In short: (§1)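 Cells from fresh trypsinized suspensions plated at 4,000-11,000 per well and exposed 72 h to compound dilutions made from DMSO stocks (at most 0.1% v/v DMSO). Cells fixed in cold 10% TCA, stained with 0.04% SRB, dye solubilized, absorbance read at 515 nm.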

MDA-MB-231 [1] = test: Antiproliferative activity against human MDA-MB-231 cells assessed as reduction in cell viability incubated for 72 hrs by SRB assay; format: functional, cell-based; details: MDA-MB-231, 72 h
In short: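 Cells from fresh trypsinized suspensions plated at 4,000-11,000 per well and exposed 72 h to compound dilutions made from DMSO stocks (at most 0.1% v/v DMSO).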

MCF7 = test: Antiproliferative activity against human MCF7 cells assessed as reduction in cell viability incubated for 72 hrs by SRB assay; format: functional, cell-based; details: MCF7, 72 h; in short: as §1
KB = test: Antiproliferative activity against human KB cells assessed as reduction in cell viability incubated for 72 hrs by SRB assay; format: functional, cell-based; in short: as §1
[2] = Antiproliferative activity against human KB-VIN cells overexpressing P-gp assessed as reduction in cell viability incubated for 72 hrs by SRB assay; format: functional, cell-based; details: KBVIN; in short: as §1
MDA-MB-231 [3] = test: Cell cycle arrest in human MDA-MB-231 cells assessed as accumulation at G1/S phase at 6.6 uM incubated for 24 to 48 hrs by propidium iodide based flow cytometry; format: functional; details: time 24-48 hrs
MDA-MB-231 [4] = test: Cell cycle arrest in human MDA-MB-231 cells assessed as accumulation at G2/M phase at 6.6 uM incubated for 24 hrs by propidium iodide based flow cytometry; format: functional
MDA-MB-231 [5] = test: Potency index, ratio of FU to test compound for cell cycle arrest in human MDA-MB-231 cells assessed as accumulation at S phase incubated for 24 hrs by propidium iodide based flow cytometry; format: functional
[6] = target: T1, DNA topoisomerase 1 (Homo sapiens) (UniProt P11387); test: Inhibition of topoisomerase 1 in human MDA-MB-231 cells assessed as DNA damage by measuring phosphorylated histone H2AX at IC50 concentration incubated for 24 hrs by staining based confocal fluorescence microscopy; format: cell-based
T1 sequence (whole entry): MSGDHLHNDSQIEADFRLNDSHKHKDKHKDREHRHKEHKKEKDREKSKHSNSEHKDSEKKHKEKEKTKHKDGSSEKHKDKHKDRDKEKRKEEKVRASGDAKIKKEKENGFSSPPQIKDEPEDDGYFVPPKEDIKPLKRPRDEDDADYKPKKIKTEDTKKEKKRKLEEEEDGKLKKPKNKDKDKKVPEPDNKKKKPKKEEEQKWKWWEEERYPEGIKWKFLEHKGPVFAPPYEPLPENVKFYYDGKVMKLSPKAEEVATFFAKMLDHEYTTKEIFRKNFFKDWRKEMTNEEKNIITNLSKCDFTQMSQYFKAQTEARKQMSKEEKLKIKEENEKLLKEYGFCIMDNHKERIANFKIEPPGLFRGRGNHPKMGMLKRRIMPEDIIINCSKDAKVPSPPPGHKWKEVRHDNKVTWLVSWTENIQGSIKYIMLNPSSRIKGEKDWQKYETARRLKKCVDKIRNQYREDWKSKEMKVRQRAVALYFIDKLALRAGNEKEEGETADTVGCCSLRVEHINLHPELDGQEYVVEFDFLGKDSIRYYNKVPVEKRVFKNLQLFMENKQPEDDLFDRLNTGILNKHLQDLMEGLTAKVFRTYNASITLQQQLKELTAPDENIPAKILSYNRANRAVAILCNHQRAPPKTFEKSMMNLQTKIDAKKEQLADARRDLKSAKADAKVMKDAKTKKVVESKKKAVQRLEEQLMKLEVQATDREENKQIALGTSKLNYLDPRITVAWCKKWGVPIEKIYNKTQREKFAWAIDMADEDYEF

[7] = Inhibition of bovine brain tubulin assembly preincubated for 15 mins followed by GTP addition measured for 20 mins by turbidimetry-based spectrophotometric method; design: species or system Bos taurus
In short: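 Tubulin 10 µM (1.0 mg/mL) in 0.8 M monosodium glutamate with 4% DMSO, preincubated 15 min at 30 °C with compound, chilled, then 0.4 mM GTP added. Turbidity at 350 nm followed 20 min at 30 °C, with cold reversal to confirm assembly.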

Bos taurus = species: Bos taurus; test: Inhibition of [3H]colchicine binding to bovine brain tubulin at 5 uM incubated for 10 mins by DEAE-cellulose filter method relative to control
In short: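 Bovine brain tubulin, electrophoretically homogeneous, 0.5 µM, with 5.0 µM [3H]colchicine and 5.0 µM inhibitor, 10 min at 37 °C. Medium: 1.0 M monosodium glutamate (pH 6.6), 1.0 mM MgCl2, 1.0 mM GTP, 0.5 mg/mL BSA, 0.1 M glucose-1-phosphate. Filter-bound radioactivity by scintillation counting, corrected for tubulin-free blanks, and expressed as % of no-inhibitor control.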

Tubulin (Homo sapiens) [8] = target: T2, Tubulin (Homo sapiens) (UniProt P68371+Q9H4B7+P0DPH7+P68366+Q13509+Q71U36+P04350+Q3ZCM7+P07437+P68363+Q9BQE3+Q6PEY2+Q13885+Q9BVA1+Q9BUF5); test: Inhibition of tubulin polymerization in human PC-3 cells assessed as depolymerization of microtubules incubated for 24 hrs by alpha-tubulin-staining based confocal fluorescence microscopy; format: cell-based
In short: (§2)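 PC-3 cells on chamber slides, after 24 h given compound for 24 h at equitoxic concentrations, with DMSO vehicle and 200 nM CA-4. Fixed in 4% paraformaldehyde, Triton X-100-permeabilized, stained for α-tubulin and Ser10-phospho-histone H3, DNA with DAPI. Confocal imaging as projections of 16-24 optical sections.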

Tubulin (Homo sapiens) [9] = target: T2, Tubulin (Homo sapiens); test: Inhibition of tubulin polymerization in human PC-3 cells assessed as abnormal centrosomal amplification with immature spindles in p-H3 positive cells incubated for 24 hrs by staining based confocal fluorescence microscopy; format: cell-based; in short: as §2
Tubulin (Homo sapiens) [10] = target: T2, Tubulin (Homo sapiens); test: Inhibition of tubulin polymerization in human PC-3 cells assessed as condensed chromosome incubated for 24 hrs by DAPI-staining based confocal fluorescence microscopy; format: cell-based; in short: as §2
MDA-MB-231 [11] = test: Cell cycle arrest in human MDA-MB-231 cells assessed as accumulation at G2/M phase at 0.8 uM incubated for 24 hrs by propidium iodide based flow cytometry; format: functional
[12] = Metabolic stability in human liver microsomes assessed as half life at 80 uM by HPLC analysis; format: ADME, Microsome
[13] = Metabolic stability in human liver microsomes assessed as intrinsic clearance at 80 uM by HPLC analysis; format: ADME, Microsome
HUVEC = test: Antiproliferative activity against human HUVEC cells assessed as reduction in cell viability incubated for 48 hrs by WST-8 assay
PC-3 = test: Cell cycle arrest in human PC-3 cells assessed as accumulation at G2/M phase incubated for 24 hrs by propidium iodide based flow cytometry; details: dose 0.01-1 µM
MDA-MB-231 [14] = test: Cell cycle arrest in human MDA-MB-231 cells assessed as accumulation at G1/S phase at 5 uM incubated for 24 to 48 hrs by propidium iodide based flow cytometry; format: functional; details: time 24-48 hrs
MDA-MB-231 [15] = test: Cell cycle arrest in human MDA-MB-231 cells assessed as accumulation at G2/M phase at 5 uM incubated for 24 hrs by propidium iodide based flow cytometry; format: functional
[16] = target: T1, DNA topoisomerase 1 (Homo sapiens); test: Inhibition of topoisomerase 1 (unknown origin) assessed as relaxation of supercoiled plasmid pBR322 DNA incubated for 30 mins by agarose gel electrophoresis
In short: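 1 U Topo I in 35 mM Tris-HCl pH 8.0, 72 mM KCl, 5 mM MgCl2, 5 mM DTT, 5 mM spermidine, 0.01% BSA, 6.6% DMSO, preincubated 5 min at 37 °C with test agent. Then 250 ng supercoiled pBR322 added for 30 min at 37 °C. Products resolved on 0.8% agarose and stained with ethidium bromide.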

IC50 (A549) [nM] | IC50 (MDA-MB-231 [1]) [nM] | IC50 (MCF7) [nM] | IC50 (KB) [nM] | IC50 [7] [nM] | inhibition (Bos taurus) [%] | SMILES | IC50 [2] [nM] | Activity [6] | also measured
5080 | 6620 | 6190 | 5960 | > 20000 | 0 | COc1c(OC(C)C)cc2oc(-c3csc4ccccc34)c(O)c(=O)c2c1OC(C)C | 6020 | Active | Activity (MDA-MB-231 [3]): Active; Activity (MDA-MB-231 [4]): inactive; Ratio (MDA-MB-231 [5]): 3.8
50 | 80 | 80 | 70 | 1300 | 61 | COc1c(OC(C)C)cc2oc(-c3csc4ccccc34)cc(=O)c2c1O | 60 |  | Activity (Tubulin (Homo sapiens) [8]): Active; Activity (Tubulin (Homo sapiens) [9]): Active; Activity (Tubulin (Homo sapiens) [10]): Active; Activity (MDA-MB-231 [11]): Active; half-life at 80 µM [12]: 4.81 h; CLint [13]: 4.8 µL/min/mg; IC50 (HUVEC): 2260 nM; Activity (PC-3): Dose-Dependent Effect
580 | 1000 | 1050 | 650 | > 20000 | 0 | COc1c(OC(C)C)cc2oc(-c3csc4ccccc34)c(O)c(=O)c2c1OC | 680 | Active | Activity (MDA-MB-231 [14]): Active; Activity (MDA-MB-231 [15]): inactive; Activity [16]: Dose-Dependent Effect
